We go through 1 compound from ChEMBL document CHEMBL3124867, “Hepatitis C replication inhibitors that target the viral NS4B protein” (J Med Chem, 2014).

In series [1] the test system is Mus musculus. In words: AUC (0 to 12 hrs) in PXB mouse assessed as 4-(3-chloro-6-cyclopropyl-8-(trifluoromethyl)imidazo[1,2-a]pyridine-2-carbonyl)-1-((trans)-4-hydroxycyclohexyl)piperazin-2-one level at 30 mg/kg, po. The series is classed as ADME, organism-based, Plasma. Also noted: time < 12 hr, dose 30 mg/kg, route oral. The note with it: in vivo. Summed up: (§1)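 Single oral dose of the phosphate prodrug at 10 or 30 mg/kg to uninfected PXB mice (n = 3/group). Plasma levels of the parent drug were followed over 12 h, and AUC0−12h was calculated for the parent.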

Series [2] can be described thus: Toxicity in po dosed PXB mouse assessed as compound accumulation administered bid every 12 hrs for 7 days. The note with it: in vivo. The series is classed as organism-based. Summed up: (§2)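 Repeat-dose tolerability study in uninfected PXB mice, run before HCV infection. The test agent was given orally as a phosphate prodrug at 10 and 30 mg/kg b.i.d. for 7 days. Plasma exposure of the parent drug was followed over the course, and liver tissue was taken 12 h after dosing on day 7.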

For series [3], the system named is Hepatitis C virus. In words: Antiviral activity against wild-type Hepatitis C virus genotype 1a infected in PXB mouse assessed as log reduction in viral mRNA titer at 10 to 30 mg/kg, po bid every 12 hrs for 7 days measured after 12 hrs relative to control. The settings on record: dose mg/kg 10-30. The series is classed as functional, Hepacivirus hominis, subtype 1a. Summed up:
(§3)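 PXB mice infected with wild-type HCV genotype 1a virus were dosed orally b.i.d. 5−8 weeks after infection with the phosphate prodrug of the lead (10 or 30 mg/kg) for 7 days, n = 4/group. A non-nucleoside NS5B inhibitor at 100 mg/kg b.i.d. served as positive control. Read-out was HCV viral RNA titer (viral load) over the course of treatment.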

The subject of series [4] is Hepatitis C virus. Put plainly: Antiviral activity against wild-type Hepatitis C virus genotype 1a infected in PXB mouse assessed as log reduction in viral mRNA titer at 10 to 30 mg/kg, po bid every 12 hrs for 7 days measured on day 4 relative to control. The settings on record: dose mg/kg 10-30. The format is functional, Hepacivirus hominis, subtype 1a. The essentials:
as §3

Series [5] concerns Hepatitis C virus. In words: Antiviral activity against wild-type Hepatitis C virus genotype 1a infected in po dosed PXB mouse assessed as log reduction in viral mRNA titer administered bid every 12 hrs for 7 days measured on day 7 relative to control. The format is functional, organism-based. The note with it: Hepacivirus hominis; subtype 1a. The essentials: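 PXB mice were infected with HCV genotype 1a wild-type virus and treated 5−8 weeks later (n = 4/group). Oral dosing b.i.d. for 7 days: prodrug at 10 or 30 mg/kg, or positive control at 100 mg/kg. Serum HCV RNA titers (viral load) were followed over the course of dosing.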

Series [6] can be described thus: Toxicity in po dosed PXB mouse assessed as induction of metabolism administered bid every 12 hrs for 7 days. The series is classed as organism-based. The note with it: in vivo. Summed up: as §2
Series [7] has as its system Rattus norvegicus. Put plainly: Prodrug conversion in CD rat assessed as 4-(3-chloro-6-cyclopropyl-8-(trifluoromethyl)imidazo[1,2-a]pyridine-2-carbonyl)-1-((trans)-4-hydroxycyclohexyl)piperazin-2-one level at 300 mg/kg, po. The series is classed as ADME, organism-based. Also noted: dose 300 mg/kg, route oral. The note with it: in vivo. Summed up: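 CD rats were given a single oral dose of 300 mg/kg of parent suspension or of prodrug. Plasma was assayed for the parent drug and for uncleaved prodrug.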

The nature of series [8]: Aqueous solubility in fasted state simulated intestinal fluid at pH 6.5 by LC/UV analysis. The series is classed as physicochemical.
The test system of series [9] is Liver. Put plainly: Drug uptake in PXB mouse liver assessed as 4-(3-chloro-6-cyclopropyl-8-(trifluoromethyl)imidazo[1,2-a]pyridine-2-carbonyl)-1-((trans)-4-hydroxycyclohexyl)piperazin-2-one level at 10 to 30 mg/kg, po bid every 12 hrs for 7 days measured 12 hrs post last dose. The series is classed as ADME, organism-based. Set-up: dose 10-30 mg/kg, route oral. The settings on record: in vivo. The essentials:
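Uninfected PXB mice were given the prodrug orally at 10 or 30 mg/kg b.i.d. for 7 days. Liver tissue was taken 12 h after the day-7 dose and the level of parent drug in liver was measured relative to plasma.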

In series [10] the test system is Mus musculus. In words: AUC (0 to 12 hrs) in PXB mouse assessed as 4-(3-chloro-6-cyclopropyl-8-(trifluoromethyl)imidazo[1,2-a]pyridine-2-carbonyl)-1-((trans)-4-hydroxycyclohexyl)piperazin-2-one level at 10 mg/kg, po. The note with it: in vivo. Set-up: time < 12 hr, dose 10 mg/kg, route oral. The series is classed as ADME, organism-based, Plasma. The essentials:
as §1

Usually AUC stands for the area under the concentration-time curve, a measure of exposure. The term solubility denotes the concentration that dissolves in the medium under given conditions. Lower therefore signals little dissolved substance.

In the case of `O=C(c1nc2c(C(F)(F)F)cc(C3CC3)cn2c1Cl)N1CCN([C@H]2CC[C@H](OP(=O)(O)O)CC2)C(=O)C1`, the AUC stood at 66000 ng·h/mL in series [1] and 15000 ng·h/mL in series [10]. Besides, the figures for the MTD at 7 days in [2] and in [6] were 10 mg/kg and 30 mg/kg, respectively. The values for the FC in series [3] and in series [4] were 1 and 4, respectively. For the same compound, in series [5], the Activity entry was “Dose-dependent effect”. Also, the Stability entry in [7] is listed as “Unstable”. Besides, the solubility in series [8] is > 1000 µg/mL. Moreover, in [9], the Drug uptake result was “Active”.
